Assay results of several laboratories.
Target: Alpha-glucosidase MAL12 (MAL12, Saccharomyces cerevisiae S288c, UniProt P53341)
Observed: enzyme activity
Mode: inhibitor

CC(=O)C1=C(C)n2c(=O)c3ccccc3c(=O)n2C1c1cn(-c2ccccc2)nc1-c1ccc([N+](=O)[O-])cc1 (stereo not shown) — IC50 (absorbance): 86.7 µM
Nc1c(-c2ccccc2)nc2ncnn2c1-c1ccccc1Cl — IC50 (absorbance): 125 µM
C[C@@H]1CN(C(=O)Nc2ccc(C(F)(F)F)cc2)CCN1c1ccnc(Nc2ccc(Cl)cc2)n1 — IC50 (absorbance; pH 6.9): 3.47 µM
CC1(C)CC(=O)C2=C(C1)n1c(=O)c3ccccc3c(=O)n1C2c1cn(-c2ccccc2)nc1-c1ccc([N+](=O)[O-])cc1 (stereo not shown) — IC50 (absorbance): 285 µM
CCCCCCCCCCCCCCCCCC(=O)OCC(C)(C)CC1=C(O)C(=O)c2ccccc2C1=O — IC50: 25.7 µM
COc1cc(/C=C/c2ccc(O)cc2)cc(OC)c1 — IC50 (absorbance; pH 6.8): 1570 µM
Cc1ccc(-c2nc3ncnn3c(-c3ccc(Cl)cc3)c2N)cc1 — IC50 (absorbance): 54.6 µM
COc1ccc(-c2nn(-c3ccccc3)cc2C2C3=C(CC(C)(C)CC3=O)n3c(=O)c4ccccc4c(=O)n32)cc1 (stereo not shown) — IC50 (absorbance): 229 µM
CC(C)(CO)CC1=C(O)C(=O)c2ccccc2C1=O — IC50: > 200 µM
C[C@H]1CN(C(=O)Nc2ccc(Cl)c(Cl)c2)CCN1c1ccnc(Nc2ccc(Cl)cc2)n1 — IC50 (absorbance; pH 6.9): 1.82 µM
CC1(C)CC(=O)C2=C(C1)n1c(=O)c3ccccc3c(=O)n1C2c1cn(-c2ccccc2)nc1-c1ccccc1 (stereo not shown) — IC50 (absorbance): 74.2 µM
Nc1c(-c2ccc(Cl)cc2)nc2ncnn2c1-c1cccs1 — IC50 (absorbance): 82.4 µM
C[C@H]1CN(C(=O)Nc2ccc(C(F)(F)F)cc2)CCN1c1ccnc(Nc2ccc(F)cc2)n1 — IC50 (absorbance; pH 6.9): 1.82 µM
CC(=O)C1=C(C)n2c(=O)c3ccccc3c(=O)n2C1c1cn(-c2ccccc2)nc1-c1ccc(Cl)cc1 (stereo not shown) — IC50 (absorbance): 359 µM
C[C@H]1CN(C(=O)Nc2ccc(C(F)(F)F)cc2)CCN1c1ccnc(Nc2ccccc2O)n1 — IC50 (absorbance; pH 6.9): 5.13 µM
COc1ccc(-c2c(N)c(-c3ccc(C)cc3)nc3ncnn23)cc1 — IC50 (absorbance): 89.3 µM
